Assay results reported in ChEMBL document CHEMBL3217698, “Syntheses and biological evaluation of new cephalosporin-oxazolidinone conjugates” (2010).

Key:
Pseudomonas aeruginosa [1] = assay: Antimicrobial activity against Pseudomonas aeruginosa K799/WT assessed as faint inhibition zone at 37 degC for 24 hrs by agar diffusion method; format: functional
Method in brief: (§1)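 Each solution at 2.0 mM in DMSO:MeOH (1:9), 50 μL filled into 9 mm agar wells (Standard I Nutrient or Mueller Hinton II Agar). Incubation at 37 °C for 24 h. Inhibition zone diameter measured in mm; a partially clear zone or colonies inside the zone noted as p.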

Staphylococcus aureus [2] = assay: Antimicrobial activity against Staphylococcus aureus Efs4 assessed as partially clear inhibition zone at 37 degC for 24 hrs by agar diffusion method; format: functional
Method in brief: (§2)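 Agar well diffusion. Each 9 mm well in nutrient or Mueller Hinton II agar received 50 μL of a 2.0 mM solution in DMSO:MeOH (1:9). Plates were incubated at 37 °C for 24 h. The inhibition zone diameter was read in mm, including the 9 mm well. A "p" marks a partially clear zone or colonies inside the zone.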

Micrococcus luteus [3] = assay: Antimicrobial activity against Micrococcus luteus ATCC 10240 assessed as unclear inhibition zone at 37 degC for 24 hrs by agar diffusion method; format: functional
Method in brief: (§3)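 Agar well diffusion. Each 9 mm well in nutrient or Mueller Hinton II agar received 50 μL of a 1.0 mM solution in DMSO:MeOH (1:9). Plates were incubated at 37 °C for 24 h. The inhibition zone diameter was read in mm, including the well. A "p" marks a partially clear zone or colonies inside the zone.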

Enterococcus faecalis [4] = assay: Antimicrobial activity against vancomycin-resistant Enterococcus faecalis 1528 assessed as inhibition zone at 37 degC for 24 hrs by agar diffusion method; format: functional; method in brief: as §2
Mycolicibacterium vaccae [5] = assay: Antimicrobial activity against Mycobacterium vaccae IMET assessed as inhibition zone at 37 degC for 24 hrs by agar diffusion method; format: functional
Method in brief: (§4)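 Well diffusion: 50 μL of a 1.0 mM solution in DMSO:MeOH (1:9) filled into 9 mm wells cut in Standard I Nutrient Agar or Mueller Hinton II Agar. Plates incubated at 37 °C for 24 h, then growth inhibition zone read in mm. Partially clear zones, or colonies within the zone, recorded as p.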

Escherichia coli [6] = assay: Antimicrobial activity against Escherichia coli SG458 assessed as partially clear inhibition zone at 37 degC for 24 hrs by agar diffusion method; format: functional; method in brief: as §3
Pseudomonas aeruginosa [7] = assay: Antimicrobial activity against Pseudomonas aeruginosa K799/61 assessed as faint inhibition zone at 37 degC for 24 hrs by agar diffusion method; format: functional; method in brief: as §2
Staphylococcus aureus [8] = assay: Antimicrobial activity against Staphylococcus aureus SG511 assessed as inhibition zone at 37 degC for 24 hrs by agar diffusion method; format: functional; method in brief: as §4
Staphylococcus aureus [9] = assay: Antimicrobial activity against Staphylococcus aureus Efs1 assessed as partially clear inhibition zone at 37 degC for 24 hrs by agar diffusion method; format: functional; method in brief: as §2
Staphylococcus aureus [10] = assay: Antimicrobial activity against Staphylococcus aureus Efs4 assessed as inhibition zone at 37 degC for 24 hrs by agar diffusion method; format: functional; method in brief: as §1
Bacillus subtilis [11] = assay: Antimicrobial activity against Bacillus subtilis ATCC 6633 assessed as inhibition zone at 37 degC for 24 hrs by agar diffusion method; format: functional; method in brief: as §4
Pseudomonas aeruginosa [12] = assay: Antimicrobial activity against Pseudomonas aeruginosa K799/61 assessed as inhibition zone at 37 degC for 24 hrs by agar diffusion method; format: functional; method in brief: as §1
Micrococcus luteus [13] = assay: Antimicrobial activity against Micrococcus luteus ATCC 10240 assessed as inhibition zone at 37 degC for 24 hrs by agar diffusion method; format: functional; method in brief: as §4
Staphylococcus aureus [14] = assay: Antimicrobial activity against Staphylococcus aureus Efs1 assessed as inhibition zone at 37 degC for 24 hrs by agar diffusion method; format: functional; method in brief: as §1
Pseudomonas aeruginosa [15] = assay: Antimicrobial activity against Pseudomonas aeruginosa K799/WT assessed as partially clear inhibition zone at 37 degC for 24 hrs by agar diffusion method; format: functional; method in brief: as §2
Staphylococcus aureus [16] = assay: Antimicrobial activity against methicillin-resistant Staphylococcus aureus 134/93 assessed as inhibition zone at 37 degC for 24 hrs by agar diffusion method; format: functional; method in brief: as §2
Micrococcus luteus [17] = assay: Antimicrobial activity against Micrococcus luteus ATCC 10240 assessed as partially clear inhibition zone at 37 degC for 24 hrs by agar diffusion method; format: functional; method in brief: as §3
Bacillus subtilis [18] = assay: Antimicrobial activity against Bacillus subtilis ATCC 6633 assessed as partially clear inhibition zone at 37 degC for 24 hrs by agar diffusion method; format: functional; method in brief: as §4
Escherichia coli [19] = assay: Antimicrobial activity against Escherichia coli SG458 assessed as inhibition zone at 37 degC for 24 hrs by agar diffusion method; format: functional; method in brief: as §4
Pseudomonas aeruginosa [20] = assay: Antimicrobial activity against Pseudomonas aeruginosa K799/61 assessed as partially clear inhibition zone at 37 degC for 24 hrs by agar diffusion method; format: functional; method in brief: as §2
Pseudomonas aeruginosa [21] = assay: Antimicrobial activity against Pseudomonas aeruginosa K799/61 assessed as inhibition zone at 5 ug/ml at 37 degC for 24 hrs by agar diffusion method; details: K799/61, 24 h, read-out: IZ
Enterococcus faecalis [22] = assay: microbe, parasite or virus in culture; details: Enterococcus faecalis, 1528, 24 h, read-out: IZ
Staphylococcus aureus [23] = assay: microbe, parasite or virus in culture; details: 134/93, 24 h, read-out: IZ
Escherichia coli [24] = assay: Antimicrobial activity against Escherichia coli SG458 assessed as inhibition zone at 5 ug/ml at 37 degC for 24 hrs by agar diffusion method; details: SG458, 24 h, read-out: IZ
Bacillus subtilis [25] = assay: microbe, parasite or virus in culture; details: ATCC 6633, 24 h, read-out: IZ
Staphylococcus aureus [26] = assay: Antimicrobial activity against Staphylococcus aureus Efs1 assessed as inhibition zone at 5 ug/ml at 37 degC for 24 hrs by agar diffusion method; details: Efs1, 24 h, read-out: IZ
Micrococcus luteus [27] = assay: Antimicrobial activity against Micrococcus luteus ATCC 10240 assessed as inhibition zone at 5 ug/ml at 37 degC for 24 hrs by agar diffusion method; format: functional; details: ATCC 10240, 24 h, read-out: IZ
Method in brief: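 Agar well diffusion with the control antibiotic dissolved in water at 5 μg/mL. 50 μL was placed in each 9 mm well in nutrient or Mueller Hinton II agar. Plates were incubated at 37 °C for 24 h, and the inhibition zone diameter was read in mm, including the well.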

Staphylococcus aureus [28] = assay: Antimicrobial activity against Staphylococcus aureus SG511 assessed as inhibition zone at 5 ug/ml at 37 degC for 24 hrs by agar diffusion method; details: SG511, 24 h, read-out: IZ
Pseudomonas aeruginosa [29] = assay: Antimicrobial activity against Pseudomonas aeruginosa K799/WT assessed as inhibition zone at 5 ug/ml at 37 degC for 24 hrs by agar diffusion method; details: read-out: IZ
Mycolicibacterium vaccae [30] = assay: Antimicrobial activity against Mycobacterium vaccae IMET assessed as inhibition zone at 5 ug/ml at 37 degC for 24 hrs by agar diffusion method; format: functional; details: read-out: IZ
Method in brief: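 Ciprofloxacin dissolved in water at 5 μg/mL and filled into 9 mm wells in nutrient or Mueller Hinton II agar. Plates held at 37 °C for 24 h, after which the growth inhibition zone was read in mm.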

Staphylococcus aureus [31] = assay: Antimicrobial activity against Staphylococcus aureus Efs4 assessed as inhibition zone at 5 ug/ml at 37 degC for 24 hrs by agar diffusion method; details: Efs4, 24 h, read-out: IZ
Pseudomonas aeruginosa [32] = assay: Antimicrobial activity against Pseudomonas aeruginosa K799/WT assessed as inhibition zone at 37 degC for 24 hrs by agar diffusion method; format: functional; method in brief: as §1

Structure (SMILES) | inhibition zone (IZ) (Pseudomonas aeruginosa [1]) | inhibition zone (IZ) (Staphylococcus aureus [2]) | inhibition zone (IZ) (Micrococcus luteus [3]) | inhibition zone (IZ) (Enterococcus faecalis [4]) | inhibition zone (IZ) (Mycolicibacterium vaccae [5]) | inhibition zone (IZ) (Escherichia coli [6]) | inhibition zone (IZ) (Pseudomonas aeruginosa [7]) | inhibition zone (IZ) (Staphylococcus aureus [8]) | inhibition zone (IZ) (Staphylococcus aureus [10]) | inhibition zone (IZ) (Bacillus subtilis [11]) | inhibition zone (IZ) (Pseudomonas aeruginosa [12]) | inhibition zone (IZ) (Micrococcus luteus [13]) | inhibition zone (IZ) (Staphylococcus aureus [14]) | inhibition zone (IZ) (Staphylococcus aureus [16]) | inhibition zone (IZ) (Bacillus subtilis [18]) | inhibition zone (IZ) (Escherichia coli [19]) | further results
CC(=O)NC[C@H]1CN(c2ccc(N3CCNCC3)c(F)c2)C(=O)O1 | 18 mm | 18 mm | 30 mm | 25 mm | 35 mm | 14 mm | 30 mm | 18 mm | 14 mm | 26 mm | 20 mm | 23 mm | 31 mm | 25 mm |  |  | inhibition zone (IZ) (Staphylococcus aureus [9]): 35 mm; inhibition zone (IZ) (Pseudomonas aeruginosa [15]): 11 mm
CC(=O)OC[C@H]1CN(c2ccc(N3CCNCC3)c(F)c2)C(=O)O1 | 15 mm | 23 mm | 40 mm | 25 mm | 42 mm | 13 mm | 26 mm | 21 mm | 19 mm | 24 mm | 16 mm |  | 31 mm | 29 mm | 26 mm |  | inhibition zone (IZ) (Micrococcus luteus [17]): 31 mm
CC(=O)OC[C@H]1CN(c2ccc(N3CCN(C(=O)OCC4=C(C(=O)O)N5C(=O)[C@@H](NC(=O)Cc6ccccc6)[C@H]5SC4)CC3)c(F)c2)C(=O)O1 | 17 mm |  |  | 26 mm | 44 mm |  |  | 36 mm | 31 mm | 43 mm | 22 mm | 42 mm | 40 mm | 27 mm | 47 mm | 33 mm | inhibition zone (IZ) (Pseudomonas aeruginosa [20]): 31 mm
CC(=O)NC[C@H]1CN(c2ccc(N3CCN(C(=O)OCC4=C(C(=O)O)N5C(=O)[C@@H](NC(=O)Cc6ccccc6)[C@H]5SC4)CC3)c(F)c2)C(=O)O1 | 20 mm |  |  | 23 mm | 30 mm |  | 33 mm | 34 mm | 30 mm | 42 mm | 24 mm | 38 mm | 40 mm | 17 mm | 45 mm | 33 mm | inhibition zone (IZ) (Micrococcus luteus [17]): 42 mm; inhibition zone (IZ) (Pseudomonas aeruginosa [15]): 15 mm
CC(=O)OCC1=C(C(=O)O)N2C(=O)[C@@H](NC(=O)Cc3ccccc3)[C@H]2SC1 [CEFALORAM] | 11 mm |  | 44 mm | 23 mm | 0 mm |  |  | 39 mm | 35 mm | 46 mm | 23 mm | 38 mm | 43 mm | 13 mm | 52 mm | 35 mm | 
O=C(O)c1cn(C2CC2)c2cc(N3CCNCC3)c(F)cc2c1=O [CIPROFLOXACIN] |  |  |  |  |  |  |  |  |  |  |  |  |  |  |  |  | zone of inhibition at 5 µg/mL (Pseudomonas aeruginosa [21]): 35 mm; zone of inhibition at 5 µg/mL (Enterococcus faecalis [22]): 15 mm; zone of inhibition at 5 µg/mL (Staphylococcus aureus [23]): 0 mm; zone of inhibition at 5 µg/mL (Escherichia coli [24]): 34 mm; zone of inhibition at 5 µg/mL (Bacillus subtilis [25]): 31 mm; zone of inhibition at 5 µg/mL (Staphylococcus aureus [26]): 0 mm; zone of inhibition at 5 µg/mL (Micrococcus luteus [27]): 0 mm; zone of inhibition at 5 µg/mL (Staphylococcus aureus [28]): 18 mm; zone of inhibition at 5 µg/mL (Pseudomonas aeruginosa [29]): 29 mm; zone of inhibition at 5 µg/mL (Mycolicibacterium vaccae [30]): 23 mm; zone of inhibition at 5 µg/mL (Staphylococcus aureus [31]): 0 mm
CC(=O)NC[C@H]1CN(c2ccc(N3CCOCC3)c(F)c2)C(=O)O1 [LINEZOLID] |  | 39 mm | 45 mm | 34 mm | 52 mm | 28 mm |  | 35 mm | 35 mm | 33 mm |  | 38 mm | 34 mm | 42 mm | 37 mm | 23 mm | inhibition zone (IZ) (Staphylococcus aureus [9]): 39 mm; inhibition zone (IZ) (Pseudomonas aeruginosa [32]): 0 mm; inhibition zone (IZ) (Pseudomonas aeruginosa [20]): 10 mm
